# Data as given in PMC11740227 (FASEB journal : official publication of the Federation of …, 2023).
# Tests used:
# [1] = test system: Molt4E6 cells; test: Cell death by trypan blue exclusion in Molt4E6 cells; type: cell-based, human; settings: for cell death: Molt4E6 cells, 24 h of treatment
# [2] = test system: Molt4E6 cells; test: Caspase activation by Western blot in Molt4E6 cells; type: cell-based, human; settings: 6 h of treatment
# [3] = Pharmacokinetics of PF543 in wildtype mice, IP dosing; type: in vivo, mouse; settings: after IP administration in mice
# [4] = type: in vitro ADME; settings: mouse
# [5] = test system: WT mice; test: Tolerability of IP dosing in the PK study; type: in vivo; settings: 100 mg/kg IP
# [6] = test system: S1P levels in blood; test: Blood sphingolipid analysis by LC MS/MS after PF543 administration; type: in vivo, mouse; settings: 10 mg/kg of body weight, 2 h after IP injection, vs vehicle
# [7] = test system: Trp53KO thymic lymphoma; test: Thymic lymphoma growth in Trp53KO mice by ultrasound imaging; type: in vivo, mouse; settings: 10 mg/kg BID IP for 10 days, compared to vehicle
# [8] = test system: Trp53KO thymic lymphoma; test: Cleaved caspase 3 immunohistochemistry of tumor tissue; type: in vivo, mouse; settings: Trp53KO mice, day 10 after treatment initiation, compared to vehicle
# Method in brief: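 Male Trp53KO mice with ultrasound-detected thymic lymphoma (100–150 mm3) received vehicle or test compound, 10 mg/kg IP twice daily (suspension in 1% HPMC/PBS), and tumors were taken at day 10. Sections were stained overnight at 4°C with anti-cleaved caspase-3 (1:200), then biotinylated anti-rabbit, DAB/H2O2 and hematoxylin counterstain. Positive cells counted in ten 20× fields per sample, expressed per mm2; three mice per condition.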
# [9] = test system: mouse Trp53KO thymic lymphoma cells; test: Proliferation, viability and cell death of cultured thymic lymphoma cells; type: cell-based
# [10] = test system: mouse Trp53KO thymic lymphoma cells; test: Sphingolipid levels in cultured cells by LC MS/MS; type: cell-based; settings: PF543 0.5 μM
# [11] = test system: lymphocytes isolated from WT thymus; test: Viability of WT lymphocytes; type: cell-based, mouse
# [12] = test system: WT mice; settings: mouse, in vivo, ip, 10 mg/kg
# [13] = test system: Jurkat cells; test: Cell death by trypan blue exclusion in Jurkat cells with Bak knockdown; type: cell-based, human; settings: Jurkat sgRNA BakA and BakB vs control cells, 24 h of treatment
compound,measurement,setting,value
CCCC[C@@H](C)[C@@H](OC(=O)C[C@@H](CC(=O)O)C(=O)O)[C@H](C[C@@H](C)C[C@H](O)CCCC[C@@H](O)C[C@H](O)[C@H](C)N)OC(=O)C[C@@H](CC(=O)O)C(=O)O [FB1],protection from Sph-induced cell death,"[1]; FB1 25 μM pre-treatment 1 h, then 3 μM D-erythro-Sph, 24 h",did not protect
CCCCCCCCCCCCC/C=C/[C@H](O)[C@H](N)CO [L-erythro-Sph],cell death,[1],did not induce cell death
same,caspase activation,[2],did not induce cell death or caspase activation
Cc1cc(CS(=O)(=O)c2ccccc2)cc(OCc2ccc(CN3CCC[C@@H]3CO)cc2)c1 [PF543],half-life (T1/2),[3],~ 4 h
same,plasma protein binding,[4],94 % bound
same,tolerability of IP dosing,[5],not tolerated
same,S1P levels in blood,[6],decreased
same,tumor growth (tumor size by ultrasound),[7],significant inhibition
same,number of cleaved caspase 3 positive cells in tumor samples,[8],significantly higher
same,proliferation over time,"[9]; PF543 0.5 μM, low-serum medium, counted every day for 4 days, CCK-8 at day 2",significantly decreased
same,cell death,[9]; Trp53KO thymic lymphoma cells treated with PF543,resulted in cell death
same,survival of cells in culture,[9]; mouse Trp53KO lymphoma cells,reduced survival
same,Sph levels in cells,[10],significantly increased
same,total Cer levels in cells,[10],significantly increased
same,cell viability over time,[11],did not affect cell viability
same,liver function (liver enzymes in blood),[12],did not significantly impact
same,number of total white cells and lymphocytes in blood,[12],no decrease
"CCCCCCCCCCCCC/C=C/[C@@H](O)[C@@H](N)CO [Sph, sphingosine]",cell death,[1],caused cell death
same,caspase activation,[2],activation of caspases
same,Sph-induced cell death after knockdown of Bak,[13],significantly protected
ZVAD,protection from PF543-induced cell death,"[9]; pan-caspase inhibitor with PF543, Trp53KO thymic lymphoma cells",partially protected
same,inhibition of Sph-induced cell death,"[1]; ZVAD 40 μM pre-treatment 1 h, then 3 μM D-erythro-Sph, 24 h",significantly inhibited
